Reference: ChEMBL document CHEMBL1817608, “Synthesis and anti-inflammatory effects of a series of novel 7-hydroxycoumarin derivatives” (Eur J Med Chem, 2011)

Columns and labels:
[1] = tested on: J774; assay: Cytotoxicity against mouse J774 cells at 100 uM by XTT assay; type: cell-based; details: j774, 100 µM
Summary of the method: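 Confluent J774 monolayers were exposed to compound under the same conditions as the anti-inflammatory assays. Viability was read as mitochondrial dehydrogenase reduction of XTT to formazan.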

[2] = tested on: J774; assay: Inhibition of LPS-stimulated iNOS protein expression in mouse J774 cells at 10 uM by Western blot analysis
[3] = tested on: J774; assay: Inhibition of LPS-stimulated iNOS protein expression in mouse J774 cells at 100 uM by Western blot analysis
[4] = tested on: J774; assay: Inhibition of LPS-stimulated IL-6 production in mouse J774 cells at 100 uM by ELISA
[5] = tested on: J774; assay: Antiinflammatory activity in mouse J774 cells assessed as inhibition of LPS-induced NO production at 10 uM by Griess reaction; type: functional
Summary of the method: (§1)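 Confluent J774 macrophages, grown 72 h in 24-well plates, were stimulated with LPS in fresh medium containing compound. Nitrite was quantified against a sodium nitrite standard. Results were given as % inhibition versus LPS alone, mean ± S.E.M.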

[6] = tested on: J774; assay: Inhibition of LPS-stimulated IL-6 production in mouse J774 cells at 10 uM by ELISA
[7] = tested on: J774; assay: Antiinflammatory activity in mouse J774 cells assessed as inhibition of LPS-induced COX-2 protein expression at 100 uM by Western blot
[8] = tested on: J774; assay: Antiinflammatory activity in mouse J774 cells assessed as inhibition of LPS-induced COX-2 protein expression at 10 uM by Western blot
[9] = tested on: J774; assay: Antiinflammatory activity in mouse J774 cells assessed as inhibition of LPS-induced NO production at 100 uM by Griess reaction; type: functional; summary of the method: as §1
[10] = molecular target: Transcription factor p65 (Mus musculus) (UniProt Q04207); assay: Inhibition of NF-kB p65 nuclear translocation in LPS-stimulated mouse J774 cells by Western blot analysis; type: cell-based; details: concentration not given here
Chain of Transcription factor p65 (Mus musculus) (Q04207 whole entry): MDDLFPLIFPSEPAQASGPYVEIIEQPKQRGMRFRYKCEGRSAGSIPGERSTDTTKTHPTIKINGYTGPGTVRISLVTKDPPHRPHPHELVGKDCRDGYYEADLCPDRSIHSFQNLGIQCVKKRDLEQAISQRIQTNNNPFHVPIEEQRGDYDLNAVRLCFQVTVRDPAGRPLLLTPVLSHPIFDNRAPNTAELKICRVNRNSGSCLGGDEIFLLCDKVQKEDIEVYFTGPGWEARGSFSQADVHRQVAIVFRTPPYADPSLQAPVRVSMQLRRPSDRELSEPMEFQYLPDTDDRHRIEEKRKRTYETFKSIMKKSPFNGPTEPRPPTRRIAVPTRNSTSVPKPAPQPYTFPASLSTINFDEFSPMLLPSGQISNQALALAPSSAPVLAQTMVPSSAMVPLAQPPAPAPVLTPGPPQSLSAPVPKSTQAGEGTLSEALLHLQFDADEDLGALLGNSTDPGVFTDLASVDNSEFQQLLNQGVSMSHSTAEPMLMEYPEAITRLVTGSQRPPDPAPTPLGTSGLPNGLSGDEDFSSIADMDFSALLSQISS
Summary of the method: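 Nuclear extracts were prepared from LPS-treated J774 cells using hypotonic buffer A followed by high-salt buffer C (420 mM NaCl). Extract protein (20 µg) was run on 10% SDS-PAGE, blotted, and probed with anti-NF-κB p65 antibody, then detected by chemiluminescence.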

[11] = tested on: J774; assay: Inhibition of LPS-stimulated iNOS mRNA expression in mouse J774 cells by RT-PCR analysis; type: functional
Summary of the method: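 J774 cells were incubated for 3 h with LPS plus compound. Total RNA was extracted and reverse-transcribed, then run by real-time PCR for 40 cycles (95 °C 15 s / 60 °C 1 min), in duplicate. iNOS mRNA was quantified from a standard curve built with LPS-stimulated J774 RNA and normalised to GAPDH.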

[12] = molecular target: Transcription factor p65 (Mus musculus) (UniProt Q04207); assay: Inhibition of NF-kB p65 nuclear translocation in LPS-stimulated mouse J774 cells at 100 uM by Western blot analysis; type: cell-based
Summary of the method: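 J774 murine macrophages were grown in DMEM glutamax-I with 10% heat-inactivated FBS and antibiotics for 72 h to confluence, then given compound with LPS in fresh medium. Nuclear extracts were made by hypotonic lysis followed by high-salt extraction of the nuclei. 20 µg protein was run on 10% SDS-PAGE and blotted onto nitrocellulose. Blots were probed with anti-p65 and an HRP secondary antibody, and chemiluminescence was quantified. Results are mean ± SEM.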

Row | SMILES | Activity [1] | inhibition at 10 µM [2] | inhibition at 100 µM [3] | inhibition at 100 µM [4] | inhibition at 10 µM [5] | inhibition at 10 µM [6] | inhibition at 100 µM [7] | inhibition at 10 µM [8] | inhibition at 100 µM [9] | inhibition [10] | inhibition (INH) [11] | inhibition [12]
1 | CCCc1cc(=O)oc2cc(O)cc(C)c12 | Non-toxic | 7.8% | 87.8% | 54.3% | 38.5% | 12.2% | -45.6% | -6.8% | 62.5% | – | – | –
2 | COc1c(O)ccc2c(-c3ccccc3)cc(=O)oc12 | Non-toxic | 55.9% | 84.6% | 46.9% | 71.5% | – | -34.7% | -59.1% | 81.8% | – | – | –
3 | O=c1cc(-c2ccccc2F)c2ccc(O)cc2o1 | Non-toxic | 48.8% | 95.4% | 92.7% | 50.4% | 0.3% | -16.6% | -34.7% | 87.5% | – | – | –
4 | Cc1cc(O)cc2oc(=O)ccc12 | Non-toxic | 2.7% | 86.2% | 4.2% | 9.2% | – | -60.4% | -44.1% | 80% | – | – | –
5 | Cc1c(C)c2c(C)cc(O)cc2oc1=O | Non-toxic | 49.6% | 94.7% | 92.2% | 51.8% | – | 11.1% | -31.7% | 92.4% | 65% | 50% | –
6 | CCCc1cc(=O)oc2c(OC)c(O)ccc12 | Non-toxic | 13.4% | 74.6% | 73.4% | 57% | 11% | 8.6% | -38.9% | 83.7% | – | – | –
7 | CCCc1cc(=O)oc2cc(O)ccc12 | Non-toxic | 25.3% | 89.7% | 88.9% | 25.3% | 25.4% | 25% | -11.1% | 67.6% | – | – | –
8 | Cc1c(F)c(=O)oc2cc(O)ccc12 | Non-toxic | 46.5% | 53% | 38.1% | 7.4% | 21.2% | -25.1% | -2.2% | 62.8% | – | – | –
9 | Cc1cc(=O)oc2cc(O)ccc12 [HYMECROMONE] | Non-toxic | 22.1% | 61.8% | 44.1% | -14.2% | 4.6% | 22.7% | 3.2% | 42.9% | – | – | –
10 | S=C(S)N1CCCC1 [PYRROLIDINE DITHIOCARBAMATE] | – | – | 97% | – | – | – | – | – | – | – | – | 95%
11 | COc1c(O)ccc2c(C)c(F)c(=O)oc12 | Non-toxic | 2.7% | 86.2% | 14.8% | 15.8% | 10.7% | -36.8% | -15.4% | 50.2% | – | – | –
12 | CCc1c(C)c2ccc(O)cc2oc1=O | Non-toxic | 7.5% | 91% | – | 43.3% | 27.9% | -73.2% | -29.9% | 92.3% | 65% | 50% | –
13 | Cc1c(C)c2ccc(O)cc2oc1=O | Non-toxic | 28.6% | 85.5% | 85.7% | 37.6% | 16.7% | 3.7% | -57.7% | 88.9% | 65% | 50% | –
14 | Cc1cc(=O)oc2c(C)c(O)ccc12 | Non-toxic | 20.1% | 61.4% | 82.8% | 17.3% | 17.5% | 7.8% | 2.3% | 65.7% | – | – | –
15 | CCc1c(C)c2ccc(O)c(C)c2oc1=O | Non-toxic | 18.9% | 65.2% | 94.9% | 46.5% | 26.1% | 21% | -36.8% | 87% | – | – | –
16 | O=c1ccc2ccc(O)cc2o1 [UMBELLIFERONE] | Non-toxic | 10% | 47.2% | 34.1% | 5.5% | 3.2% | -20.4% | -17.2% | 64.4% | – | – | –
17 | Cc1cc(O)cc2oc(=O)cc(C)c12 | Non-toxic | -19.7% | 74.3% | 66.4% | -8.6% | 14.5% | -17.5% | -14.8% | 71% | – | – | –
18 | O=c1cc(-c2ccccc2)c2ccc(O)cc2o1 | Non-toxic | 46.5% | 93% | 95.7% | 54.8% | – | -0.4% | -47.1% | 85% | – | – | –
